# System: U2OS
# Assay: Multiplex assay against U2OS
# Assay type: toxicity, cell-based
# Conditions: human
# Procedure, shortened: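 Cells were classed with CellPathfinder machine-learning gating, first as Hoechst high-intensity objects or normal cells, then (normal cells) as healthy, pyknosed or fragmented nuclei, and finally (pyknosed cells) as mitotic or apoptotic. Staining of live cells at seeding used Hoechst33342, BioTracker Green Microtubule Cytoskeleton Dye, MitoTracker Red and Annexin V Alexa Fluor 680, with imaging on a CQ1 microscope at 37°C and 5% CO2 after compound addition. Tubulin, mitochondrial-mass and membrane-permeability phenotypes are per cents of healthy-nucleus cells.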
# [1] = 12 h, 1 µM, compound concentration 1 uM, replicate 1
# [2] = 12 h, 1 µM, compound concentration 1 uM, replicate 2
# [3] = 12 h, 10 µM, compound concentration 10 uM, replicate 1
# [4] = 12 h, 10 µM, compound concentration 10 uM, replicate 2
# [5] = 24 h, 1 µM, compound concentration 1 uM, replicate 1
# [6] = 24 h, 1 µM, compound concentration 1 uM, replicate 2
# [7] = 24 h, 10 µM, compound concentration 10 uM, replicate 1
# [8] = 24 h, 10 µM, compound concentration 10 uM, replicate 2
# [9] = 48 h, 1 µM, compound concentration 1 uM, replicate 1
# [10] = 48 h, 1 µM, compound concentration 1 uM, replicate 2
# [11] = 48 h, 10 µM, compound concentration 10 uM, replicate 1
# [12] = 48 h, 10 µM, compound concentration 10 uM, replicate 2
smiles,measurement,setting,value
CC1(COc2ccc3c(c2)ncn3-c2ccc3cccc(N4CCC(N)CC4)c3n2)COC1 [CRENOLANIB],Population Apoptotic (%),[1],58%
same,Population Fragmented Nuclei (%),[1],36%
same,Population Healthy Nuclei (%),[1],50%
same,Population Hoechst High Intensity Objects (%),[1],9%
same,Population Membrane Permeable-Phenotype (%),[1],87%
same,Population Mitochondria Different-Phenotype (%),[1],51%
same,Population Mitotic Cells (%),[1],41%
same,Population Normal (%),[1],90%
same,Population Pyknosed Nuclei (%),[1],13%
same,Population Tubulin-Different-Phenotype (%),[1],92%
same,Total Cell Count,[1],143
same,Population Apoptotic (%),[2],25%
same,Population Fragmented Nuclei (%),[2],28%
same,Population Healthy Nuclei (%),[2],60%
same,Population Hoechst High Intensity Objects (%),[2],13%
same,Population Membrane Permeable-Phenotype (%),[2],82%
same,Population Mitochondria Different-Phenotype (%),[2],73%
same,Population Mitotic Cells (%),[2],75%
same,Population Normal (%),[2],86%
same,Population Pyknosed Nuclei (%),[2],10%
same,Population Tubulin-Different-Phenotype (%),[2],88%
same,Total Cell Count,[2],86
same,Population Apoptotic (%),[3],81%
same,Population Fragmented Nuclei (%),[3],43%
same,Population Healthy Nuclei (%),[3],11%
same,Population Hoechst High Intensity Objects (%),[3],21%
same,Population Membrane Permeable-Phenotype (%),[3],76%
same,Population Mitochondria Different-Phenotype (%),[3],80%
same,Population Mitotic Cells (%),[3],18%
same,Population Normal (%),[3],78%
same,Population Pyknosed Nuclei (%),[3],44%
same,Population Tubulin-Different-Phenotype (%),[3],88%
same,Total Cell Count,[3],274
same,Population Apoptotic (%),[4],92%
same,Population Fragmented Nuclei (%),[4],37%
same,Population Healthy Nuclei (%),[4],21%
same,Population Hoechst High Intensity Objects (%),[4],24%
same,Population Membrane Permeable-Phenotype (%),[4],47%
same,Population Mitochondria Different-Phenotype (%),[4],76%
same,Population Mitotic Cells (%),[4],7%
same,Population Normal (%),[4],75%
same,Population Pyknosed Nuclei (%),[4],41%
same,Population Tubulin-Different-Phenotype (%),[4],85%
same,Population Apoptotic (%),[5],71%
same,Population Fragmented Nuclei (%),[5],39%
same,Population Healthy Nuclei (%),[5],45%
same,Population Hoechst High Intensity Objects (%),[5],9%
same,Population Membrane Permeable-Phenotype (%),[5],71%
same,Population Mitochondria Different-Phenotype (%),[5],62%
same,Population Mitotic Cells (%),[5],28%
same,Population Normal (%),[5],90%
same,Population Pyknosed Nuclei (%),[5],14%
same,Population Tubulin-Different-Phenotype (%),[5],87%
same,Total Cell Count,[5],156
same,Population Apoptotic (%),[6],54%
same,Population Fragmented Nuclei (%),[6],25%
same,Population Healthy Nuclei (%),[6],62%
same,Population Hoechst High Intensity Objects (%),[6],10%
same,Population Membrane Permeable-Phenotype (%),[6],67%
same,Population Mitochondria Different-Phenotype (%),[6],67%
same,Population Mitotic Cells (%),[6],45%
same,Population Normal (%),[6],89%
same,Population Pyknosed Nuclei (%),[6],12%
same,Population Tubulin-Different-Phenotype (%),[6],72%
same,Total Cell Count,[6],98
same,Population Apoptotic (%),[7],93%
same,Population Fragmented Nuclei (%),[7],46%
same,Population Healthy Nuclei (%),[7],8%
same,Population Hoechst High Intensity Objects (%),[7],37%
same,Population Membrane Permeable-Phenotype (%),[7],42%
same,Population Mitochondria Different-Phenotype (%),[7],50%
same,Population Mitotic Cells (%),[7],6%
same,Population Normal (%),[7],62%
same,Population Pyknosed Nuclei (%),[7],45%
same,Population Tubulin-Different-Phenotype (%),[7],50%
same,Total Cell Count,[7],254
same,Population Apoptotic (%),[8],100%
same,Population Fragmented Nuclei (%),[8],53%
same,Population Healthy Nuclei (%),[8],11%
same,Population Hoechst High Intensity Objects (%),[8],36%
same,Population Membrane Permeable-Phenotype (%),[8],44%
same,Population Mitochondria Different-Phenotype (%),[8],77%
same,Population Mitotic Cells (%),[8],0%
same,Population Normal (%),[8],63%
same,Population Pyknosed Nuclei (%),[8],34%
same,Population Tubulin-Different-Phenotype (%),[8],77%
same,Population Apoptotic (%),[9],88%
same,Population Fragmented Nuclei (%),[9],41%
same,Population Healthy Nuclei (%),[9],43%
same,Population Hoechst High Intensity Objects (%),[9],8%
same,Population Membrane Permeable-Phenotype (%),[9],35%
same,Population Mitochondria Different-Phenotype (%),[9],40%
same,Population Mitotic Cells (%),[9],12%
same,Population Normal (%),[9],91%
same,Population Pyknosed Nuclei (%),[9],14%
same,Population Tubulin-Different-Phenotype (%),[9],44%
same,Total Cell Count,[9],186
same,Population Apoptotic (%),[10],62%
same,Population Fragmented Nuclei (%),[10],37%
same,Population Healthy Nuclei (%),[10],48%
same,Population Hoechst High Intensity Objects (%),[10],4%
same,Population Membrane Permeable-Phenotype (%),[10],53%
same,Population Mitochondria Different-Phenotype (%),[10],37%
same,Population Mitotic Cells (%),[10],37%
same,Population Normal (%),[10],95%
same,Population Pyknosed Nuclei (%),[10],13%
same,Population Tubulin-Different-Phenotype (%),[10],51%
same,Population Apoptotic (%),[11],100%
same,Population Fragmented Nuclei (%),[11],51%
same,Population Healthy Nuclei (%),[11],11%
same,Population Hoechst High Intensity Objects (%),[11],42%
same,Population Membrane Permeable-Phenotype (%),[11],43%
same,Population Mitochondria Different-Phenotype (%),[11],37%
same,Population Mitotic Cells (%),[11],0%
same,Population Normal (%),[11],58%
same,Population Pyknosed Nuclei (%),[11],37%
same,Population Tubulin-Different-Phenotype (%),[11],56%
same,Total Cell Count,[11],250
same,Population Fragmented Nuclei (%),[12],57%
same,Population Healthy Nuclei (%),[12],13%
same,Population Hoechst High Intensity Objects (%),[12],29%
same,Population Membrane Permeable-Phenotype (%),[12],50%
same,Population Mitochondria Different-Phenotype (%),[12],35%
same,Population Normal (%),[12],70%
same,Population Pyknosed Nuclei (%),[12],28%
same,Population Tubulin-Different-Phenotype (%),[12],28%
same,Total Cell Count,[12],144
C[C@@H]1C[C@H]2[C@@H]3CCC4=CC(=O)C=C[C@]4(C)[C@@]3(F)[C@@H](O)C[C@]2(C)[C@@]1(O)C(=O)CO [DEXAMETHASONE],Population Apoptotic (%),[1],77%
same,Population Fragmented Nuclei (%),[1],21%
same,Population Healthy Nuclei (%),[1],70%
same,Population Hoechst High Intensity Objects (%),[1],2%
same,Population Membrane Permeable-Phenotype (%),[1],2%
same,Population Mitochondria Different-Phenotype (%),[1],0%
same,Population Mitotic Cells (%),[1],22%
same,Population Normal (%),[1],97%
same,Population Pyknosed Nuclei (%),[1],7%
same,Population Tubulin-Different-Phenotype (%),[1],1%
same,Total Cell Count,[1],238
same,Population Apoptotic (%),[2],80%
same,Population Fragmented Nuclei (%),[2],20%
same,Population Healthy Nuclei (%),[2],75%
same,Population Hoechst High Intensity Objects (%),[2],0%
same,Population Membrane Permeable-Phenotype (%),[2],4%
same,Population Mitochondria Different-Phenotype (%),[2],1%
same,Population Mitotic Cells (%),[2],20%
same,Population Normal (%),[2],99%
same,Population Pyknosed Nuclei (%),[2],4%
same,Population Tubulin-Different-Phenotype (%),[2],3%
same,Total Cell Count,[2],124
same,Population Apoptotic (%),[3],80%
same,Population Fragmented Nuclei (%),[3],20%
same,Population Healthy Nuclei (%),[3],69%
same,Population Hoechst High Intensity Objects (%),[3],2%
same,Population Membrane Permeable-Phenotype (%),[3],6%
same,Population Mitochondria Different-Phenotype (%),[3],1%
same,Population Mitotic Cells (%),[3],19%
same,Population Normal (%),[3],97%
same,Population Pyknosed Nuclei (%),[3],9%
same,Population Tubulin-Different-Phenotype (%),[3],2%
same,Total Cell Count,[3],319
same,Population Apoptotic (%),[4],84%
same,Population Fragmented Nuclei (%),[4],16%
same,Population Healthy Nuclei (%),[4],76%
same,Population Hoechst High Intensity Objects (%),[4],0%
same,Population Membrane Permeable-Phenotype (%),[4],7%
same,Population Mitochondria Different-Phenotype (%),[4],2%
same,Population Mitotic Cells (%),[4],15%
same,Population Normal (%),[4],100%
same,Population Pyknosed Nuclei (%),[4],7%
same,Population Tubulin-Different-Phenotype (%),[4],3%
same,Population Apoptotic (%),[5],96%
same,Population Fragmented Nuclei (%),[5],19%
same,Population Healthy Nuclei (%),[5],71%
same,Population Hoechst High Intensity Objects (%),[5],2%
same,Population Membrane Permeable-Phenotype (%),[5],4%
same,Population Mitochondria Different-Phenotype (%),[5],2%
same,Population Mitotic Cells (%),[5],4%
same,Population Normal (%),[5],97%
same,Population Pyknosed Nuclei (%),[5],8%
same,Population Tubulin-Different-Phenotype (%),[5],2%
same,Total Cell Count,[5],288
same,Population Apoptotic (%),[6],90%
same,Population Fragmented Nuclei (%),[6],18%
same,Population Healthy Nuclei (%),[6],73%
same,Population Membrane Permeable-Phenotype (%),[6],6%
same,Population Mitochondria Different-Phenotype (%),[6],0%
same,Population Mitotic Cells (%),[6],9%
same,Population Pyknosed Nuclei (%),[6],7%
same,Population Tubulin-Different-Phenotype (%),[6],4%
same,Population Apoptotic (%),[7],82%
same,Population Fragmented Nuclei (%),[7],17%
same,Population Healthy Nuclei (%),[7],74%
same,Population Hoechst High Intensity Objects (%),[7],1%
same,Population Membrane Permeable-Phenotype (%),[7],6%
same,Population Mitochondria Different-Phenotype (%),[7],0%
same,Population Mitotic Cells (%),[7],17%
same,Population Normal (%),[7],98%
same,Population Pyknosed Nuclei (%),[7],7%
same,Population Tubulin-Different-Phenotype (%),[7],2%
same,Total Cell Count,[7],378
same,Population Apoptotic (%),[8],75%
same,Population Fragmented Nuclei (%),[8],14%
same,Population Healthy Nuclei (%),[8],79%
same,Population Hoechst High Intensity Objects (%),[8],0%
same,Population Mitochondria Different-Phenotype (%),[8],2%
same,Population Mitotic Cells (%),[8],25%
same,Population Normal (%),[8],99%
same,Population Pyknosed Nuclei (%),[8],5%
same,Total Cell Count,[8],219
same,Population Apoptotic (%),[9],84%
same,Population Fragmented Nuclei (%),[9],20%
same,Population Healthy Nuclei (%),[9],72%
same,Population Hoechst High Intensity Objects (%),[9],1%
same,Population Membrane Permeable-Phenotype (%),[9],1%
same,Population Mitochondria Different-Phenotype (%),[9],1%
same,Population Mitotic Cells (%),[9],16%
same,Population Normal (%),[9],98%
same,Population Pyknosed Nuclei (%),[9],6%
same,Population Tubulin-Different-Phenotype (%),[9],0%
same,Total Cell Count,[9],391
same,Population Apoptotic (%),[10],71%
same,Population Fragmented Nuclei (%),[10],17%
same,Population Healthy Nuclei (%),[10],74%
same,Population Hoechst High Intensity Objects (%),[10],2%
same,Population Membrane Permeable-Phenotype (%),[10],3%
same,Population Mitochondria Different-Phenotype (%),[10],3%
same,Population Mitotic Cells (%),[10],28%
same,Population Normal (%),[10],97%
same,Population Pyknosed Nuclei (%),[10],7%
same,Population Tubulin-Different-Phenotype (%),[10],4%
same,Total Cell Count,[10],186
same,Population Apoptotic (%),[11],92%
same,Population Fragmented Nuclei (%),[11],14%
same,Population Healthy Nuclei (%),[11],77%
same,Population Hoechst High Intensity Objects (%),[11],2%
same,Population Membrane Permeable-Phenotype (%),[11],4%
same,Population Mitochondria Different-Phenotype (%),[11],1%
same,Population Mitotic Cells (%),[11],7%
same,Population Normal (%),[11],97%
same,Population Pyknosed Nuclei (%),[11],8%
same,Population Tubulin-Different-Phenotype (%),[11],1%
same,Total Cell Count,[11],497
same,Population Apoptotic (%),[12],86%
same,Population Fragmented Nuclei (%),[12],16%
same,Population Healthy Nuclei (%),[12],76%
same,Population Membrane Permeable-Phenotype (%),[12],5%
same,Population Mitochondria Different-Phenotype (%),[12],0%
same,Population Mitotic Cells (%),[12],13%
same,Population Pyknosed Nuclei (%),[12],7%
same,Total Cell Count,[12],294

# From ChEMBL document CHEMBL5058577, “EUbOPEN Chemogenomics Library 2 (Multiplex)” (2022)
